Tests used:
[1] = tested on: Human gammaherpesvirus 4; assay: TPA-induced EBV early antigen activation in Raji cells at 3.2 nmol relative to control
[2] = tested on: Raji; assay: Survival of Raji cells at 0.32 nmol by trypan blue staining method; type: functional, Homo sapiens
In short: (§1)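 Raji cells (EBV genome-carrying, non-producer) grown to 10⁶ cells/mL, centrifuged, resuspended in RPMI 1640 with 10% FCS, 4 mM n-butyric acid and 32 pmol TPA (20 ng/mL), plus test compound in DMSO (32, 16, 3.2 or 0.32 nmol; 1000–10 mol ratio/TPA). Incubated 37 °C, 48 h; viability counted by hemocytometer with Trypan Blue; ≥60% survival required.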

[3] = tested on: Raji; assay: Survival of Raji cells at 16 nmol by trypan blue staining method; type: functional, Homo sapiens
In short: as §1

[4] = tested on: Raji; assay: Survival of Raji cells at 32 nmol by trypan blue staining method; type: functional, Homo sapiens
In short: as §1

[5] = tested on: Human gammaherpesvirus 4; assay: TPA-induced EBV early antigen activation in Raji cells at 0.32 nmol relative to control
[6] = tested on: Human gammaherpesvirus 4; assay: TPA-induced EBV early antigen activation in Raji cells at 16 nmol relative to control
[7] = tested on: Human gammaherpesvirus 4; assay: TPA-induced EBV early antigen activation in Raji cells at 32 nmol relative to control
[8] = tested on: Raji; assay: Survival of Raji cells at 3.2 nmol by trypan blue staining method; type: functional, Homo sapiens
In short: as §1

[9] = species on record: Mus musculus; assay: Inhibition of TPA-induced skin tumor in SENCAR mouse assessed as reduction of skin papilloma at 85 nmol after 10 weeks; type: functional; parameters: scale not given: the % may be the effect or the level left
[10] = species on record: Mus musculus; assay: Inhibition of TPA-induced skin tumor in SENCAR mouse assessed as reduction of skin papilloma at 85 nmol after 20 weeks; type: functional; parameters: scale not given: the % may be the effect or the level left

Compound	EBV-EA activation [1] [%]	Survival [2] [%]	Survival [3] [%]	Survival [4] [%]	EBV-EA activation [5] [%]	EBV-EA activation [6] [%]	EBV-EA activation [7] [%]	Survival [8] [%]	Activity [9] [%]	Activity [10] [%]
COc1cc(/C=C/Cc2ccc(O)c(O)c2OC)ccc1OC(C)=O	74	>80	>80	60	100	36.1	9.4	>80		
COc1ccc(C/C=C/c2ccccc2)c(OC)c1O	76.9	>80	>80	60	100	41.2	14.1	>80		
COc1cc(/C=C/Cc2ccc(O)c(O)c2OC)ccc1O	70.2	>80	>80	60	95.7	43.7	7.5	>80		
COc1cc(/C=C/Cc2ccc(OC)c(OCC=C(C)C)c2O)ccc1O	64.2	>80	>80	70	87.1	28.3	0	>80		
COc1cc(/C=C/Cc2ccc(OC)c(O)c2OCC=C(C)C)ccc1O	63.2	>80	>80	70	88.1	27.8	0	>80		
COc1ccc(C/C=C/c2ccccc2)c(O)c1	73.7	>80	>80	60	100	45.1	20.7	>80		
COc1c(C/C=C/c2ccccc2)ccc(O)c1C/C=C/c1ccccc1	68.2	>80	>80	60	100	41.5	12.8	>80		
COc1cc(O)ccc1C/C=C/c1ccccc1	73.2	>80	>80	60	100	44.7	18.1	>80		
COc1ccc(C/C=C/c2ccccc2)c(O)c1O	71.5	>80	>80	60	100	42.5	10.8	>80		
COc1ccc(C/C=C/c2ccccc2)c(O)c1OC	76.2	>80	>80	60	100	45.5	13.3	>80		
COc1c(C/C=C/c2ccccc2)cc(C/C=C/c2ccccc2)c(O)c1OC	75.6	>80	>80	60	100	46.4	15.9	>80		
COc1c(C/C=C/c2ccccc2)cc(C/C=C/c2ccccc2)c(OC)c1OC	75.2	>80	>80	60	100	39.8	12.6	>80		
COc1c(C/C=C/c2ccccc2)ccc(OCC=C(C)C)c1OC	68.2	>80	>80	70	91.5	29.8	0	>80		
COc1cc(/C=C/Cc2ccc(OC)c(O)c2O)ccc1O	73.2	>80	>80	60	95.7	45.5	8.7	>80		
COc1cc(/C=C/Cc2ccc(OC)c(OCC=C(C)C)c2OCC=C(C)C)ccc1OCC=C(C)C	61.5	>80	>80	70	83.3	23.6	0	>80		
COc1cc(/C=C/Cc2ccc(OC)c(O)c2O)ccc1OC(C)=O	74.6	>80	>80	60	100	37.6	10	>80		
COc1cccc(O)c1C/C=C/c1ccccc1	70.5	>80	>80	60	100	43.7	18.3	>80		
COc1ccc(C/C=C/c2ccccc2)c(OCC=C(C)C)c1	67.8	>80	>80	70	91.7	29.9	0	>80		
COc1cccc(OCC=C(C)C)c1C/C=C/c1ccccc1	68.9	>80	>80	70	92.7	30.8	0	>80		
COc1cc(OCC=C(C)C)ccc1C/C=C/c1ccccc1	65.2	>80	>80	70	87.6	29.3	0	>80		
COc1ccc(C/C=C/c2ccccc2)c(O)c1OCC=C(C)C	65.6	>80	>80	70	90.8	30.6	0	>80		
COc1cc(/C=C/Cc2ccc(OC)c(OCC=C(C)C)c2O)ccc1OCC=C(C)C	68.6	>80	>80	70	89.1	27.5	0	>80	87	53
COc1ccc(C/C=C/c2ccccc2)c(OCC=C(C)C)c1O	64.5	>80	>80	70	90.6	27.6	0	>80		
COc1c(C/C=C/c2ccccc2)ccc(OCC=C(C)C)c1OCC=C(C)C	64.5	>80	>80	70	88.9	22.6	0	>80		30
COc1c(O)ccc(C/C=C/c2ccccc2)c1OC	74	>80	>80	60	100	44.3	12.5	>80		
COc1ccc(C/C=C/c2ccccc2)c(OC)c1OC	76.6	>80	>80	60	100	41.5	14.2	>80		
COc1ccc(C/C=C/c2ccccc2)c(OCC=C(C)C)c1OCC=C(C)C	62.2	>80	>80	70	88.6	24.6	0	>80		
COc1cc(/C=C/C(=O)CC(=O)/C=C/c2ccc(O)c(OC)c2)ccc1O [CURCUMIN]	81.7	>80	>80	60	100	22.8	0	>80		
COc1c(C/C=C/c2ccccc2)ccc(O)c1O [HYDROXYOBUSTYRENE]	71	>80	>80	60	100	41.3	10.2	>80		

From ChEMBL document CHEMBL1147206, “Synthetic cinnamylphenol derivatives as cancer chemopreventive agents” (2007)
